Test system: MS2 coat protein
Test: apparent Kd, MS2 coat protein; higher = weaker binding; RNA-MaP array; FMN 200 µM where present
In short: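 Apparent Kd: the median of filtered binding-curve fits from single clusters. Designs were transcribed on Illumina sequencing-chip clusters by stalled E. coli RNA polymerase and titrated with SNAP-549-labelled MS2 coat protein from 0.7 or 1.5 nM, doubling to 3 µM, in 100 mM Tris-HCl pH 7.5, 80 mM KCl, 4 mM MgCl2, BSA, DTT, yeast tRNA and Tween-20. Each series ran without and then with constant ligand, and green signal was normalised to red-channel RNA signal and control-cluster median Fmax.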

[1] = designed as: OFF switch for flavin mononucleotide, no ligand
[2] = ligand present: flavin mononucleotide, designed as: OFF switch for flavin mononucleotide
[3] = designed as: ON switch for flavin mononucleotide, no ligand
[4] = ligand present: flavin mononucleotide, designed as: ON switch for flavin mononucleotide

## GUCGUGUGAGGAUAUGAUUGUACGGCAGACUAGCGUCUGCUUCAGAAGGCACAUGAGGAUCACCCAUGUUUGUC
[1]
  apparent Kd: 0.0186 µM
[2]
  apparent Kd: 0.0344 µM

## AGUUAUCAUGUAGGAUAUGCUUGAGGUAAGAAAGCAGAAGGACAUGAGGAUCACCCAUGUUAAUGAUACAGAUUUUAGUUUCUU
[1]
  apparent Kd: 0.0329 µM
[2]
  apparent Kd: 0.201 µM

## AAGAGCGAUUCUCCCUUCCUACAUGAGGAUCACCCAUGUACGAGAAGGCGCCGCGUAUACAACGGUGAGGAUAUCGUGCGUUAC
[1]
  apparent Kd: 0.00445 µM
[2]
  apparent Kd: 0.00498 µM

## AAUAACAGAGGAUAUACUGUUUUAUGUAUUUAUUAUUUUAAACAUGAGGAUCACCCAUGUAGAAGGCUGAUUGA
[1]
  apparent Kd: 0.0337 µM
[2]
  apparent Kd: 0.0298 µM

## GACAUACAUGAGGAUCACCCAUGUUCAAGCGGACAAGGAUAUGUGUGGAAACCAUACUAUACAGAAGGUGUCUGUC
[3]
  apparent Kd: 0.0259 µM
[4]
  apparent Kd: 0.0171 µM

## UUUGAUUAAGUGAGGAUAUACUGUUUGUAUUGAUUGUAGAAGGUACAUGAGGAUCACCCAUGUUUAGUAUUUAU
[1]
  apparent Kd: 0.0205 µM
[2]
  apparent Kd: 0.02 µM

## AAAAAACAUGAGGAUCACCCAUGUGAGGAUAUCUGAAAAAAAAAAAAAAAAAAGAAAAAGAGAAGGCGCAAAGA
[1]
  apparent Kd: 0.124 µM
[2]
  apparent Kd: 0.0652 µM

## UUUUUAUAAGAGAAGGAGGACUUCAUGAGGAUCACCCAUGUGUUAGUACUUAGGAUAUUUGAUAACAUGAGGAUCACCCAUGUC
[3]
  apparent Kd: 0.0314 µM
[4]
  apparent Kd: 0.0281 µM

## AGGCGUAAGACAGGAUAUAGGCAGCGGGCUGGAAACGAAUACAAAGACAUGAGGAUCACCCAUGUCUAGAAGGGUCGUGGCGGG
[1]
  apparent Kd: 0.00905 µM
[2]
  apparent Kd: 0.00988 µM

## UCAUGAAGGGCAGGAUAUGGACAUGAGGAUCACCCAUGUACAUGGGAUUAUAUACUAAAUUAAUACUAGAAGGGUUACAUAAAU
[1]
  apparent Kd: 0.0479 µM
[2]
  apparent Kd: 0.0231 µM

## GGAGCGAGCACAGGAUAUAAGCUAACGGUUAGUUUAGAAGGGUGGGAUCAGACAUGAGGAUCACCCAUGUGUGUUUUUGCUCCA
[3]
  apparent Kd: 0.128 µM
[4]
  apparent Kd: 0.314 µM

## UUUUAACAUGAGGAUCACCCAUGUGAGGAUAUCGAAAUUUAUAUUAAUAUUAAUUUAACGAGAAGGCACAUUUU
[1]
  apparent Kd: 0.101 µM
[2]
  apparent Kd: 0.0937 µM

## GCGUUCUUGUAGAAGGUACAAGAAAACUAUUAUUAACACAUGAAACAUGAGGAUCACCCAUGUAGUAAGGAUAUACAUGAACGC
[3]
  apparent Kd: 0.0101 µM
[4]
  apparent Kd: 0.00718 µM

## UUUAGUUCAGGAUAUGUAGAUUUUAACAUGAGGAUCACCCAUGUAGAUCCUGAUCCUGCUACAGAAGGGAAUAUUU
[1]
  apparent Kd: 0.0231 µM
[2]
  apparent Kd: 0.0251 µM

## AAAAAGUGAGGAUAUACGAAAAAAAAAAAAAAAAAAGGUGAACAUGAGGAUCACCCAUGUAGAAGGCACAAAAA
[1]
  apparent Kd: 0.311 µM
[2]
  apparent Kd: 0.243 µM

## GCACUGGAUGUAGGAUAUCAGGACGAUAAGUCCUGAGAAGGACAUGAGGAUCACCCAUGUAACCUCUAACCAGUGCAUAAUAUA
[1]
  apparent Kd: 0.0126 µM
[2]
  apparent Kd: 0.0232 µM

## GGCACCAUCACAGGAUAUGCUUUCUUUUGGGAAGCAGAAGGGUGUAACAUGAGGAUCACCCAUGUGGUGCCAGGGCGUGAGCCC
[3]
  apparent Kd: 0.175 µM
[4]
  apparent Kd: 0.014 µM

## AGAUAUGAUGCAGGAUAUCUAUCUUGAAUGAGGAGAGAAGGGCAAGCAGAGAGAUAAGCCUUAUUACAUGAGGAUCACCCAUGU
[1]
  apparent Kd: 0.0103 µM
[2]
  apparent Kd: 0.00856 µM

## UCAUACGGUGAGGAUAUCUCCGUUAAAGUAUGUAGAGAAGGCGCUACAUGAGGAUCACCCAUGUUUGUGGGCAG
[1]
  apparent Kd: 0.392 µM
[2]
  apparent Kd: 0.278 µM

## CUUCGUUGUAAGGAUAUCCAGACUCUUCCUGUCGGAGAAGGUACAACAUGAGGAUCACCCAUGUUGCUACAUGG
[1]
  apparent Kd: 0.025 µM
[2]
  apparent Kd: 0.0387 µM

## GGGUACAUGGGAGGAUAUCAUGUAAAUACAUGAGGAUCACCCAUGUCGAUGGAGACAUCGGAGAUUGAGAAGGCCGAUGUACCG
[3]
  apparent Kd: 0.0211 µM
[4]
  apparent Kd: 0.0377 µM

## CCUUGACAUGAGGAUCACCCAUGUUAGGAUAUAACAUUAGACACUACAGUAUGUAGUGUUAGAAGGGAUAUGGG
[1]
  apparent Kd: 0.0228 µM
[2]
  apparent Kd: 0.0285 µM

## GGGCCGCUACGCCGGCUCCACGCACAGGAUAUGCAGUUACAUGAGGAUCACCCAUGUGGCCAUGUGCAGAAGGGUGAUUCGCGA
[3]
  apparent Kd: 0.0787 µM
[4]
  apparent Kd: 0.0461 µM

## GAAUAUUCGUUGUACAUGAGGAUCACCCAUGUGACUUGACAUGAGGAUAUGGAUUCUAAUUGGAUCCAGAAGGCAUGAAUAUUC
[3]
  apparent Kd: 0.122 µM
[4]
  apparent Kd: 0.0315 µM

## GGUACUCAAAGAGUACCUAUACGAACAUGAGGAUCACCCAUGUAGGAUAUGCUACUCAAAGAGUAGCAGAAGGACAUGUGCCUA
[1]
  apparent Kd: 0.0186 µM
[2]
  apparent Kd: 0.108 µM

## CUGAGUAGUCAGGAUAUGUGGUACAAAAGUACUGCAGAAGGGAUUACAUGAGGAUCACCCAUGUUUACUUCAUG
[1]
  apparent Kd: 0.0474 µM
[2]
  apparent Kd: 0.242 µM

## CAGAAGUCAGGAUAUCCAUGGCGGCACUUGCGUGGUGGCGUGGAGAAGGGACAUGAGGAUCACCCAUGUAAAGA
[1]
  apparent Kd: 0.0592 µM
[2]
  apparent Kd: 0.0482 µM

## CACUUAGGCACAUGAGGAUCACCCAUGUCCCGGGAGCCGAGACAGGAUAUGUGCCUCGAAUGUGCACAGAAGGGUCUACUAUGU
[3]
  apparent Kd: 0.165 µM
[4]
  apparent Kd: 0.229 µM

From the EternaBench riboswitch data
